Experimental findings from ChEMBL document CHEMBL1123521, “Isozyme-specific enzyme inhibitors. 10. Adenosine 5'-triphosphate derivatives as substrates or inhibitors of methionine adenosyltransferases of rat normal and hepatoma tissues” (J Med Chem, 1986) are described below.

The term Ki denotes the dissociation constant of the complex between target and ligand, obtained from inhibition or displacement. Read a high Ki as a looser hold on the target. Usually pKi stands for the negative decadic logarithm of the Ki, by convention in mol/L. Lower therefore signals a large Ki.

pKi: −log10 of the molar value.

Assay [1] has as its target T1, S-adenosylmethionine synthetase (MAT 1 and MAT 2) (Rattus norvegicus, UniProt P13444+P18298). Nature of the assay: […] rat Methionine adenosyltransferase was reported. It counts as protein assay. An outline of the steps: (§1)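 MAT-T partly purified from rat Novikoff hepatoma cells grown intraperitoneally in rats: cytosol extract, DEAE-cellulose, stored at -20 °C, diluted 10-fold for use. Assay run in duplicate, 37 °C for 30 min, in 150 mM KCl–15 mM MgCl2–5 mM DTT–50 mM Tris-HCl pH 8.2 with 60 μM [14C]methionine. Inhibitors given as 1:1 Mg complexes at two levels of 1-5 × Ki, with six to eight Mg-ATP levels (0.5-4.0 × KM).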

The target of assay [2] is T2, S-adenosylmethionine synthase isoform type-2 (Rattus norvegicus, UniProt P18298). Nature of the assay: Inhibitory constant against rat kidney Methionine adenosyltransferase II. In a few lines: (§2)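 MAT-II from rat kidney extract, taken through DEAE chromatography and diluted 10-fold daily. Duplicate 30-min incubations at 37 °C in 150 mM KCl–15 mM MgCl2–5 mM DTT–50 mM Tris-HCl pH 8.2 with 60 μM [14C]methionine. Mg-complexed inhibitor used at two levels (1-5 × Ki) against six to eight Mg-ATP levels (0.5-4.0 × KM). Product counted on phosphocellulose disks.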
T2 sequence (P18298 whole entry, canonical isoform): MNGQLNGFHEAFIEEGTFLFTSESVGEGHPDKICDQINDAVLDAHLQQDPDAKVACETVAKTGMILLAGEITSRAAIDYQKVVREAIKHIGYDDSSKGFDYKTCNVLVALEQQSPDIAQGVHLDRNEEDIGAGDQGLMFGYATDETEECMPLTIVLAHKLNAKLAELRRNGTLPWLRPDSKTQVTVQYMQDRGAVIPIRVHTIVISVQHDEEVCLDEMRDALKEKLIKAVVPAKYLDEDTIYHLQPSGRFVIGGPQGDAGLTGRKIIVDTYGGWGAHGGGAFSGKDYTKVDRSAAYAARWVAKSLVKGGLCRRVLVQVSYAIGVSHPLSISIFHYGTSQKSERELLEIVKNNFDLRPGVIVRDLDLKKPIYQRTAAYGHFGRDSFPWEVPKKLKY

The target of assay [3] is T1, S-adenosylmethionine synthetase (MAT 1 and MAT 2). Nature of the assay: Competitive inhibition of rat methionine adenosyltransferase, activity expressed as Ki. Format: protein assay. An outline of the steps:
as §1

The target in assay [4] is T2, S-adenosylmethionine synthase isoform type-2. Kind of assay: Inhibitory constant against rat kidney Methionine adenosyltransferase II, activity expressed as Ki. An outline of the steps: as §2
Assay [5] deals with T3, S-adenosylmethionine synthase isoform type-1 (Rattus norvegicus, UniProt P13444). Kind of assay: Inhibitory constant against rat liver Methionine adenosyltransferase I, activity expressed as Ki. In a few lines:
(§3)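 Rat liver MAT-I, prepared free of MAT-II and MAT-III and diluted 5-fold. Duplicate assays at 37 °C, 30 min, in 150 mM KCl–7.5 mM MgSO4–2 mM DTT–50 mM HEPES pH 7.5 with 380 μM [14C]methionine. Two inhibitor levels (1:1 Mg complexes, 1-5 × Ki) run against six to eight Mg-ATP levels spanning 0.5-4.0 × KM. Ki taken from kinetic plots.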

Assay [6] addresses T3, S-adenosylmethionine synthase isoform type-1. Nature of the assay: Inhibitory constant against rat liver Methionine adenosyltransferase I. In a few lines: as §3
The target of assay [7] is T1, S-adenosylmethionine synthetase (MAT 1 and MAT 2). Nature of the assay: Inhibitory constant against rat methionine adenosyltransferase was reported. It counts as protein assay. An outline of the steps: as §1

T3 sequence (P13444 whole entry, canonical isoform): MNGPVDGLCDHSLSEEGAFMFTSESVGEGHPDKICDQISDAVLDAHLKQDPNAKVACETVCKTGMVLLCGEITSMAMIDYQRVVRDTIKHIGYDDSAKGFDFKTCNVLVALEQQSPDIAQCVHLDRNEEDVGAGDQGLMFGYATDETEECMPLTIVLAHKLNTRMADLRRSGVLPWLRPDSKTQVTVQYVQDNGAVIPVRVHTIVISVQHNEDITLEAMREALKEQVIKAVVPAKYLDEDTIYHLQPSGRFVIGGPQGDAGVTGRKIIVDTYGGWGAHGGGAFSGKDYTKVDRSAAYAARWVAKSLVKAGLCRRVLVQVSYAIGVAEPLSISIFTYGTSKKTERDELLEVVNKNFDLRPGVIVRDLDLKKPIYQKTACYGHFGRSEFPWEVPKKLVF

Compound `Nc1ncnc2c1ncn2[C@@H]1O[C@H](COP(=O)(O)CP(=O)(O)OP(=O)(O)O)[C@@H](O)[C@H]1O` [DIPHOSPHOMETHYLPHOSPHONIC ACID ADENOSYL ESTER] had a Ki in assay [1] of 340 µM. In assay [2], this compound showed a negative-log Ki (pKi) of 3.52.

Consider `Nc1ncnc2c1ncn2[C@@H]1O[C@H](COP(=O)(O)OP(=O)(O)NP(=O)(O)O)[C@@H](O)[C@H]1O`, for which the inhibition constant (Ki) in assay [1] amounted to 4 µM. Also, the pKi in assay [2] was 5.26.

For the compound `CSc1nc(N)c2ncn([C@@H]3O[C@H](COP(=O)(O)OP(=O)(O)OP(=O)(O)O)[C@@H](O)[C@H]3O)c2n1`, the Ki in assay [1] was 110 µM. Besides, the negative-log Ki (pKi) in assay [2] was 3.22.

Consider `CO[C@H]1[C@@H](O)[C@H](n2cnc3c(N)ncnc32)O[C@@H]1COP(=O)(O)OP(=O)(O)OP(=O)(O)O`, for which, in assay [3], the inhibitory constant (Ki) is 180 µM. Moreover, in assay [4], the pKi was 3.77.

For the compound `CO[C@@H]1[C@H](O)[C@@H](COP(=O)(O)OP(=O)(O)OP(=O)(O)O)O[C@H]1n1cnc2c(N)ncnc21`, the Ki in assay [3] was determined as 170 µM. This compound showed a negative-log Ki (pKi) in assay [4] of 3.85.

As for `CC(OP(=O)(O)OP(=O)(O)OP(=O)(O)O)[C@H]1O[C@@H](n2cnc3c(N)ncnc32)[C@H](O)[C@@H]1O` (stereo not given in full), the pKi in assay [5] is 5.05; in assay [4] it was 3.72. Also, the Ki in assay [3] amounted to 80 µM.

Regarding `Nc1ncnc2c1nc(SCCC(N)C(=O)O)n2C1O[C@H](COP(=O)(O)OP(=O)(O)OP(=O)(O)O)[C@@H](O)[C@H]1O` (stereo not given in full), the negative logarithm of the Ki (pKi) in assay [6] was 2.48; in assay [2], 3.28.

In turn, `CSc1nc2c(N)ncnc2n1[C@@H]1O[C@H](COP(=O)(O)OP(=O)(O)OP(=O)(O)O)[C@@H](O)[C@H]1O` showed a Ki in assay [1] of 530 µM.

In the case of `CCCCNc1ncnc2c1ncn2C1O[C@H](COP(=O)(O)OP(=O)(O)OP(=O)(O)O)[C@@H](O)[C@H]1O` (stereo not given in full), the Ki in assay [7] is 210 µM. This compound gave a pKi in assay [2] of 3.28.

`CCCC(OP(=O)(O)OP(=O)(O)OP(=O)(O)O)[C@H]1O[C@@H](n2cnc3c(N)ncnc32)[C@H](O)[C@@H]1O` (stereo not given in full) yielded an inhibition constant Ki in assay [3] of 37 µM. In addition, the negative logarithm of the Ki (pKi) in assay [4] is 4.32.
